High-throughput results from PubChem.
SKKanGAS inh – S. pyogenes SKKanGAS growth inhibitors in kanamycin, primary screen, streptokinase expression inhibitor project, SKKanGAS strain, BacTiter-Glo luminescence; 6 h; inhibition, % at 7.5 µM; 300,000 tested, 1.3% active; AID 1662, 2009;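 active = mean replicate score, as percent of positive control median, at least 50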;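 also: strain carries kanamycin resistance gene driven by streptokinase promoter and grows in 40 µg/ml kanamycin; loss of luminescence reflects streptokinase promoter inhibition or plain growth inhibition; 0% = median of DMSO wells and 100% = positive control at its reference dose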
CSC inhib – cancer stem cell viability inhibitors, primary screen, luminescence. AID 2717, 2010. inhibition, % at 7.5 µM. cancer stem cell-like cells viability. 300,000 tested, 1.1% active; in the data active = inhibition above about 75%; tested in HMLE shEcad cells
FN deposit inh – inhibitors of fibronectin matrix deposition, primary screen, AH1F cells, Alexa488-fibronectin fluorescence, plate reader; AH1F fibroblasts, overnight; inhibition, % at 12.6 µM; 350,000 tested, 0.086% active; AID 743247, 2014;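 active = mean inhibition across replicates of 30% or more, regardless of how many single replicates reach that level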;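 also: positive control wells lacked labelled fibronectin entirely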
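Assay system: AH1F fibroblast monolayer, labelled fibronectin deposition. Amount: 10000 cells per well. Also added: labelled fibronectin 24 nM. Compound: single-point pinned compound. Incubation: cell attachment 1 h, compound and FN exposure overnight. Detection: fluorescence after three HBSS washes, excitation 485 nm, emission 525 nm. Read-out: inhibition of fibronectin deposition signal.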
PglD DTNB – C. jejuni PglD acetyltransferase inhibitors, primary screen, biochemical, DTNB colorimetric, single point | inhibition, % at 12.5 µM | 360,000 tested, 0.098% active | UDP-N-acetylbacillosamine N-acetyltransferase PglD (Campylobacter jejuni) | purified PglD enzyme, DTNB colorimetric CoA detection; in the data active = inhibition above about 16%, passing the limit was not always enough
Rtt109 Vps75 – inhibitors of C. albicans Rtt109/Vps75 HAT, primary screen, biochemical, ThioGlo CoA-SH fluorescence, plate reader. purified Rtt109/Vps75, 4 h. 330,000 tested, 0.16% active. inhibition, % at 34.9 µM. AID 540336, 2011. Histone acetyltransferase RTT109 (Candida albicans (strain SC5314 / ATCC MYA-2876)), …;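 active = inhibition of at least 50% in every replicate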
Target sequence (Q5AAJ8 whole entry, looked up): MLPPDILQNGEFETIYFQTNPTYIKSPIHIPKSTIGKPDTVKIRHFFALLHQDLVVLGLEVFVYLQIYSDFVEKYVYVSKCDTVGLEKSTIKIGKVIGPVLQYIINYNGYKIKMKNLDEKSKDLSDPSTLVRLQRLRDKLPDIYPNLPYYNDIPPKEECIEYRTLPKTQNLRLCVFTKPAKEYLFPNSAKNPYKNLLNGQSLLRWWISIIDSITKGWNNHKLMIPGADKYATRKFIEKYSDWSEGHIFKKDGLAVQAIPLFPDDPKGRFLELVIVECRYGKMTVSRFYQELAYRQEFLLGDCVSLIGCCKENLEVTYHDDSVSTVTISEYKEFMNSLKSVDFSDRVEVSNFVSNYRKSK
PfHsp90 set2 – growth inhibition of PfHsp90-expressing yeast, primary screen, antimalarial PfHsp90 inhibitor project, S. cerevisiae, BacTiter-Glo luminescence, single point, set 2; BacTiter-Glo ATP, 48 h; yeast lacking PDR1 and PDR3 efflux regulators; inhibition, % at 9.4 µM; 310,000 tested, 0.32% active; AID 504621, 2011;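 active = every replicate shows inhibition above about 80%, whatever the replicate mean, limit read from the data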;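 also: 0% = DMSO neutral controls and 100% = 20 µM radicicol positive controls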
The depositor's hits bear a star; nt = no result given. This is a sample that favours compounds with a hit; in the whole collection about 1.7% have one here.

SMILES	SKKanGAS inh	CSC inhib	FN deposit inh	PglD DTNB	Rtt109 Vps75	PfHsp90 set2
CN(C)c1ccc(O)c2c1CC1CC3C(N(C)C)C(=O)C(C(N)=O)=C(O)[C@@]3(O)C(=O)C1=C2O (stereo partly drawn)	110*	-1	-4	3	10	-2
O=C(N/N=C\c1c(O)ccc2ccccc12)c1ccc(Cn2cccn2)o1	108*	30	7	1	0	2
CSc1ccc(/C=C2\CCn3c2nc2cc(C(=O)O)ccc2c3=O)cc1	52*	-13	-4	5	14	-3
O=C(CNC(=O)C(c1ccccc1)c1ccccc1)N/N=C/c1ccc(O)cc1O	22	133*	17	nt	-10	19
CCOC(=O)c1c(C)[nH]c(C)c1C(=O)COC(=O)c1ccc([N+](=O)[O-])s1	nt	4	-5	1	2	-11
COc1ccc(Oc2ccc(/C=C/C(=O)c3ccc(O)cc3)cc2[N+](=O)[O-])cc1	-11	94*	18	nt	0	-17
COc1cccc(CNC(=O)C2CCCN(S(=O)(=O)c3c(C)n[nH]c3C)C2)c1 (stereo not drawn)	-3	nt	-2	-1	-46	-20
COc1cc(OC)cc(C(=O)Nc2nc(CC(=O)NCc3ccccc3OC)cs2)c1	62*	nt	4	4	2	nt
O=C(COC(=O)c1cc(Cl)ccc1[N+](=O)[O-])Nc1cccc2ccccc12	8	-5	5	nt	-12	-16
C(=N\NC(=Nc1ccccc1)c1ccccn1)/c1ccccn1	1	31	8	nt	4	-7
COc1cccc2c1Oc1ncccc1N(C(=O)CCC(=O)NCc1ccc(F)cc1)C2	1	2	-2	-1	51*	18
Cc1noc(C)c1NC(=O)N[C@@H]1CC[C@H](CC(=O)Nc2ccc(-c3ccccc3)cc2)O[C@@H]1CO	nt	nt	-3	3	nt	nt
CCCCCCCCCCCCCCCC[N+](C)(C)CCl	nt	nt	-7	nt	-15	105*
COc1ccc(Nc2nc(-c3ccccc3)nc3ccccc23)cc1	17	73	10	10	21	-9
O=C(Nc1nccs1)c1c(O)c2cccc3c2n(c1=O)CCC3	100*	nt	nt	nt	nt	nt
CCOc1ccc2c(c1)C(=NNC(=O)c1ccncc1)c1cc(OCC)ccc1-2	65*	52	1	3	-8	-33
COc1ccc2c(c1O)-c1ccccc1CCN(C)C2	0	10	nt	-2	-1	-31
O=C(COc1ccccc1)NNC(=S)NC(=O)c1ccc(Cl)cc1Cl	77*	-3	nt	nt	nt	nt
COc1c(Cl)cc(Cl)cc1/C=C/C(=O)c1ccc(NC(=O)c2cccs2)cc1	26	103*	8	-6	18	-14
O=C(O)CCC(=O)Nc1nnc(C(F)(F)F)s1	nt	-8	nt	0	-17	11
O=C(NCCCN1CCCC1=O)c1ccc(S(=O)(=O)Nc2ccccc2F)cc1	-5	nt	-5	0	0	nt
CCCC(=O)Nc1ccc2c(c1)C(=O)N(C)C[C@@H](OC)[C@@H](C)CN(Cc1nccs1)[C@H](C)CO2	nt	nt	3	-1	nt	nt
CCCC#Cc1cnc2c(c1)C(=O)N([C@H](C)CO)C[C@H](C)[C@@H](CN(C)C(=O)Cc1cccnc1)O2	nt	nt	-16	3	nt	nt
O=C(CCN1C(=O)/C(=C/c2cccs2)SC1=S)NC1=NCCS1	nt	11	-4	nt	1	106*
CO[C@H]1CN(C)C(=O)c2cc(NC(=O)C3CC3)ccc2OC[C@@H](C)N(C(=O)c2cnccn2)C[C@@H]1C	nt	nt	0	-4	nt	nt
CC(C)(C)c1nn(-c2ccccc2)c2[nH]c(=O)c(C=O)cc12	4	88*	-5	3	-5	120*
CCc1cc(=O)n2[nH]c(C)c(-c3ccc(OC)cc3)c2n1	-2	13	6	9	1	4
CO[C@@H]1CN(C)C(=O)c2ccc(NC(=O)Cc3ccccc3)cc2OC[C@H](C)NC[C@H]1C	nt	nt	-32	1	nt	nt
COc1ccc(S(=O)(=O)N2C[C@H](O)COC[C@H]3O[C@H](CC(=O)NCc4ccc(Cl)c(Cl)c4)CC[C@@H]32)cc1	nt	nt	9	10	nt	nt
